Results on one compound are retold here after ChEMBL document CHEMBL4033786, “Discovery of Novel 1-Cyclopentenyl-3-phenylureas as Selective, Brain Penetrant, and Orally Bioavailable CXCR2 Antagonists” (J Med Chem, 2018).

Molecules are shown by their SMILES. ≈ marks a conversion by molar mass, not a printed value.

As usually defined, the clearance is a measure of how efficiently the substance is removed, as volume per time. The low end stands for a low capacity for elimination, the high end for a high capacity for elimination. Broadly, the efflux ratio is the permeability from basolateral to apical divided by that in the opposite direction, in the common usage. By Tmax is commonly meant the time at which the peak concentration occurs. A word on the fraction unbound: it is the share of the substance not bound to proteins or other matrix. The low end stands for little free substance, the high end for much free substance. A word on the Kp: it is tissue or fluid exposure divided by exposure in the circulation. As usually defined, the Cmax is the peak of the concentration-time curve. In general, solubility refers to how much of the substance goes into solution per volume. In general, bioavailability refers to dose-corrected exposure relative to a reference, in per cent.

Data set [1] concerns the target T1, C-X-C chemokine receptor type 2 (Homo sapiens, UniProt P25025).
T1 sequence (P25025 whole entry): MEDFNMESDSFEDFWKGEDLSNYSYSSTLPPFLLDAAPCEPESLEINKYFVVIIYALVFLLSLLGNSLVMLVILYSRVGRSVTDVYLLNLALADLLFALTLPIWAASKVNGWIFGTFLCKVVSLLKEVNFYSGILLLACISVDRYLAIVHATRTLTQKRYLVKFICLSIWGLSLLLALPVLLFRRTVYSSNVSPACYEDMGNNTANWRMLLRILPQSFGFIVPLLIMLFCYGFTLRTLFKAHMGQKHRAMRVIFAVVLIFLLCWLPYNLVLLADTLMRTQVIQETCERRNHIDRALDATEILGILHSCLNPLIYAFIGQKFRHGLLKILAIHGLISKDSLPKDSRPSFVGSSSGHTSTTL
Briefly: Antagonist activity at CXCR2 in human whole blood assessed as inhibition of GROalpha-stimulated CD11b upregulation preincubated for 15 mins followed by GROalpha stimulation measured after 15 mins by FITC-staining based FACS analysis. In general terms: A flow cytometer gives signals particle by particle.

Data set [2] is described as follows: Clearance in Wistar rat blood at 1.01 mg/kg, iv measured up to 4 hrs post dose. It counts as ADME, organism-based.
Data set [3] in a line: Efflux ratio of passive permeability in MDCK2-MDR1 cells transduced with BacMam2-BCRP at 3 uM after 90 mins by Transwell assay. Conditions: dog. It counts as ADME, cell-based, Canis lupus familiaris, MDCK-MDR1. In outline: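 MDCKII-MDR1 cells transduced with BacMam2-BCRP in Transwells. Compound at 3 μM was measured in duplicate, A→B and B→A, after 90 min, with and without 5 μM GF120918. ER = B→A/A→B permeability without inhibitor. System qualified with amprenavir and dantrolene ERs.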

Data set [4] can be described thus: Tmax in Wistar rat at 2.38 mg/kg, po measured up to 4 hrs post dose. It counts as ADME, organism-based. Conditions: in vivo.
A short description of data set [5]: Elimination half life in Wistar rat at 1.01 mg/kg, iv measured up to 4 hrs post dose. The data set is classed as ADME, organism-based. Conditions: in vivo, read-out: beta t1/2 (converted).
Data set [6] can be described thus: Fraction unbound in Han-Wistar SOA rat model brain at 2 mg/kg administered via oral gavage by UPLC/MS/MS analysis. The data set is classed as ADME, organism-based.
A short description of data set [7]: Volume of distribution at steady state in Wistar rat at 1.01 mg/kg, iv measured up to 4 hrs post dose. The data set is classed as ADME, organism-based. Conditions: in vivo, read-out: Vdss.
The nature of data set [8]: Ratio of brain dose normalized AUC (0 to 7 hrs) to […] dose normalized AUC (0 to 7 hrs), Kp of the compound in Han-Wistar SOA rat model at 2 mg/kg administered via oral gavage by UPLC/MS/MS analysis. It counts as ADME, organism-based. The method in brief:
(§1)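 Male Han-Wistar rats given a single 2 mg/kg oral gavage as a suspension in DMSO:1% methylcellulose (1:99). Blood was taken by cardiac puncture under isoflurane at 0.25–7 h, diluted 1:3 with water, and brains were homogenized in 3-fold PBS. Samples were extracted by acetonitrile protein precipitation and quantified by UPLC/MS/MS. Kp = brain DNAUC0-7h/blood DNAUC0-7h; Kp,uu = Kp×Fu,br/Fu,bl.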

Data set [9] is described as follows: Cmax in Wistar rat at 2.38 mg/kg, po measured up to 4 hrs post dose. It counts as ADME, organism-based. The arrangement: dose 2.38 mg/kg, route oral. Conditions: in vivo.
A short description of data set [10]: Passive permeability in MDCK2-MDR1 cells transduced with BacMam2-BCRP at 3 uM after 90 mins by Transwell assay. It counts as ADME, cell-based, Canis lupus familiaris, MDCK-MDR1. Conditions: dog; read-out: permeability. In outline:
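MDCKII-MDR1 cells transduced with BacMam2-BCRP and grown in Transwells. Compound at 3 μM, in duplicate, was incubated 90 min A→B (and B→A) with and without GF120918 (5 μM, dual P-gp/BCRP inhibitor). Passive permeability (Pexact, nm/s) was calculated by an equation from earlier work. The permeability ratio is A→B permeability with GF120918 over A→B permeability without it.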

In data set [11] the target is T1, C-X-C chemokine receptor type 2. Briefly: Antagonist activity at TEV protease cleavage site linked GAL4-VP16-fused recombinant human CXCR2 expressed in cells assessed as inhibition of […] human CXCL1-stimulated beta-arrestin recruitment by CCF4-AM-fluorescence based FRET assay. It counts as cell-based. Conditions: read-out: pIC50 (converted). In outline:
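Stable cell line expressing recombinant human CXCR2 linked to a TEV site and Gal4-VP16. Cells were starved 24 h at 37 °C, 5% CO2, then resuspended at ~200,000 cells/mL. They were given compound in DMSO (concentration-response), stimulated with 80 nM hCXCL1 and incubated overnight at 37 °C. CCF4-AM substrate was then added for 2 h at RT in the dark.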

Data set [12] can be described thus: Fraction unbound in Han-Wistar SOA rat model blood at 2 mg/kg administered via oral gavage by UPLC/MS/MS analysis. It counts as ADME, organism-based.
Data set [13] can be described thus: Solubility of compound in fasted state simulated intestinal fluid measured after 4 hrs. It counts as physicochemical. The method in brief:
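Solubility in FaSSIF, read after 4 h incubation.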

In another data set the test system is Blood. Briefly: Dose normalized AUC (0 to 7 hrs) in Han-Wistar SOA rat model blood at 2 mg/kg administered via oral gavage by UPLC/MS/MS analysis. It counts as ADME, organism-based. Conditions: in vivo. The method in brief:
(§2)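 Male Han-Wistar rats were given 2 mg/kg by oral gavage as a suspension in DMSO:1% methylcellulose (1:99). Blood (cardiac puncture, EDTA-K2, under isoflurane) and brains were collected at 0.25–7 h. Brain was homogenised in 3-fold PBS, samples were protein-precipitated and quantified by UPLC/MS/MS.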

The test system of data set [14] is Rattus norvegicus. Briefly: Dose normalized AUC (0 to infinity) in Wistar rat at 2.38 mg/kg, po measured up to 4 hrs post dose. It counts as ADME, organism-based. Conditions: in vivo.
A further data set relates to Brain. Briefly: Dose normalized AUC (0 to 7 hrs) in Han-Wistar SOA rat model brain at 2 mg/kg administered via oral gavage by UPLC/MS/MS analysis. Conditions: in vivo. The data set is classed as ADME, organism-based. The method in brief:
as §2

The nature of data set [15]: Oral bioavailability in Wistar rat at 2.38 mg/kg measured up to 4 hrs after dose. The data set is classed as ADME, organism-based. Conditions: in vivo.
The nature of data set [16]: Unbound brain-to-blood concentration ratio in Han-Wistar SOA rat model at 2 mg/kg administered via oral gavage by UPLC/MS/MS analysis. Conditions: read-out: K(p,uu,brain). It counts as ADME, organism-based. The method in brief:
as §1

The test system of data set [17] is Rattus norvegicus. Briefly: Dose normalized AUC (0 to infinity) in Wistar rat at 1.01 mg/kg, iv measured up to 4 hrs post dose. The data set is classed as ADME, organism-based. Conditions: in vivo.

On to `CC1=CCC[C@H]1NC(=O)Nc1ccc(Cl)c(S(=O)(=O)C(C)(C)CF)c1O`, for which the IC50 was 100 nM in data set [1] and 0.631 nM in data set [11]. In data set [2], the clearance turned out to be 15.7 mL/min/kg. Further, the efflux ratio at 1.5 h, 3 µM in data set [3] was 0.87. In addition, the Tmax in [4] worked out at 2.5 h. The half-life in data set [5] is 2.5 h. For the same compound, the fraction unbound in data set [6] was 0.034; in data set [12] it was 0.011. Moreover, in [7], the Vd is 2.2 L/kg. In data set [8], the Kp turned out to be 0.16. In [9], this compound gave a Cmax of 292 ng/mL. In [10], the Papp at 1.5 h, 3 µM came to 65.4 ×10⁻⁶ cm/s. Also, the solubility at 4 h in data set [13] was 3 µg/mL (≈ 7.41 µM). Further, the AUC/dose with Blood worked out at 614 ng·h/mL/mg/kg; in the data set with Rattus norvegicus [14], 961 ng·h/mL/mg/kg; in the data set on Brain, 97 ng·h/g/mg/kg; in the data set with Rattus norvegicus [17], 1071 ng·h/mL/mg/kg. In addition, in data set [15], the bioavailability is 88%. In addition, the Kp uu in data set [16] worked out at 0.48.
